Experimental data published in BindingDB's records for doi:10.1021/jm950541c (Georgia Institute of Technology, 1996).

Molecular target: T1, Calpain-2 catalytic subunit (Homo sapiens, UniProt P17655)
T1 sequence (P17655 whole entry): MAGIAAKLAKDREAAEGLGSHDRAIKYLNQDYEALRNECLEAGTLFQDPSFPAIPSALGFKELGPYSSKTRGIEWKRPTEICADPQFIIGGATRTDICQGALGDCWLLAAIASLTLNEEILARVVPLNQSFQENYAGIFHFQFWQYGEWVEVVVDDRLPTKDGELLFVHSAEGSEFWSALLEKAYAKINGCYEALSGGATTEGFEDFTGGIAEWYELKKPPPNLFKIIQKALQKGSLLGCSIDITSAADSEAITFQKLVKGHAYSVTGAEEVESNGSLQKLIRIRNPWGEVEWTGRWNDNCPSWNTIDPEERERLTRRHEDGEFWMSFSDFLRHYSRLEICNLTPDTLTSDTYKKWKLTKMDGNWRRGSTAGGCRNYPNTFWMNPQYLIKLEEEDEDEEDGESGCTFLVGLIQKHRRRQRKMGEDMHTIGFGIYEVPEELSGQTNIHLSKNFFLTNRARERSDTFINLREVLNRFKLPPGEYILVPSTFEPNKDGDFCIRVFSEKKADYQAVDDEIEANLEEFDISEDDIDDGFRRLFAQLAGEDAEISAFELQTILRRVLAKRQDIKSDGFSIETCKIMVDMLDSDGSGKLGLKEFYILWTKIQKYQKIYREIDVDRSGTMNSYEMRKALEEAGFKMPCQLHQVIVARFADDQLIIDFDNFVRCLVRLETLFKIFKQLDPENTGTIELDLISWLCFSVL
Experiment: Compound was evaluated for the inhibition of Cysteine protease Calpain 2
Summary of the method: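 Calpain assay in 25 mM Tris, pH 8.0, with 10 mM CaCl₂ and 5% DMSO. Suc-Leu-AMC hydrolysis was read as initial velocity (t = 30-60 s) after a 30 s delay, at room temperature. Five or more inhibitor concentrations (not above 2 × K_obs) were used at two fixed substrate levels. Ki came from Dixon plots (1/v vs I) averaged over triplicates.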

Row | SMILES | Ki
1 | CCNC(=O)C(=O)C(CC)NC(=O)C(CC(C)C)NC(=O)c1ccc2ccccc2n1 (stereo not given) [Quinoline-2-carboxylic acid [1-(1-ethylaminooxalyl-propylcarbamoyl)-3-methyl-butyl]-amide] | 300 nM
2 | CNC(=O)C(=O)C(Cc1ccccc1)NC(=O)C(CC(C)C)NC(=O)OCc1ccccc1 (stereo not given) [[1-(1-Benzyl-2-methylcarbamoyl-2-oxo-ethylcarbamoyl)-3-methyl-butyl]-carbamic acid benzyl ester] | 150 nM
3 | CC(C)CC(NC(=O)OCc1ccccc1)C(=O)NC(Cc1ccccc1)C(=O)C(=O)NCCNC(=O)CCCC[C@@H]1SC[C@@H]2NC(=O)N[C@@H]21 (stereo partly drawn) [[1-(1-Benzyl-2-oxo-2-{2-[5-((3aR,6S,6aS)-2-oxo-hexahydro-thieno[3,4-d]imidazol-6-yl)-pentanoylamino]-ethylcarbamoyl}-ethylcarbamoyl)-3-methyl-butyl]-carbamic acid benzyl ester] | 160 nM
4 | CC(C)CC(NC(=O)OCc1ccccc1)C(=O)NC(Cc1ccccc1)C(=O)C(=O)NCC(O)c1cccc(Oc2ccc(Cl)c(Cl)c2)c1 (stereo not given) [[1-(1-Benzyl-2-{2-[3-(3,4-dichloro-phenoxy)-phenyl]-2-hydroxy-ethylcarbamoyl}-2-oxo-ethylcarbamoyl)-3-methyl-butyl]-carbamic acid benzyl ester] | 120 nM
5 | CC(C)CC(NC(=O)OCc1ccccc1)C(=O)NC(Cc1ccccc1)C(=O)C(=O)NCC(O)c1cccc(Oc2cccc(C(F)(F)F)c2)c1 (stereo not given) [[1-(1-Benzyl-2-{2-hydroxy-2-[3-(3-trifluoromethyl-phenoxy)-phenyl]-ethylcarbamoyl}-2-oxo-ethylcarbamoyl)-3-methyl-butyl]-carbamic acid benzyl ester] | 450 nM
6 | CCC(NC(=O)C(CC(C)C)NC(=O)OCc1ccccc1)C(=O)C(=O)NCc1ccccc1 (stereo not given) [[1-(1-Benzylaminooxalyl-propylcarbamoyl)-3-methyl-butyl]-carbamic acid benzyl ester] | 350 nM
7 | CCC(NC(=O)C(CC(C)C)NC(=O)OCc1ccccc1)C(=O)C(=O)NCC(O)c1cccc(Oc2cccc(C(F)(F)F)c2)c1 (stereo not given) [[1-(1-{2-Hydroxy-2-[3-(3-trifluoromethyl-phenoxy)-phenyl]-ethylaminooxalyl}-propylcarbamoyl)-3-methyl-butyl]-carbamic acid benzyl ester] | 280 nM
8 | CCC(NC(=O)C(CC(C)C)NC(=O)OCc1ccccc1)C(=O)C(=O)NCC(O)c1cccc(Oc2ccc(Cl)c(Cl)c2)c1 (stereo not given) [[1-(1-{2-[3-(3,4-Dichloro-phenoxy)-phenyl]-2-hydroxy-ethylaminooxalyl}-propylcarbamoyl)-3-methyl-butyl]-carbamic acid benzyl ester] | 120 nM
9 | CCC(NC(=O)C(CC(C)C)NC(=O)OCc1ccccc1)C(=O)C(=O)NC (stereo not given) [[3-Methyl-1-(1-methylaminooxalyl-propylcarbamoyl)-butyl]-carbamic acid benzyl ester] | 83 nM
10 | CCC(NC(=O)C(CC(C)C)NC(=O)OCc1ccccc1)C(=O)C(=O)NCCNC(=O)CCCC[C@@H]1SC[C@@H]2NC(=O)N[C@@H]21 (stereo partly drawn) [[3-Methyl-1-(1-{2-[5-((3aR,6S,6aS)-2-oxo-hexahydro-thieno[3,4-d]imidazol-6-yl)-pentanoylamino]-ethylaminooxalyl}-propylcarbamoyl)-butyl]-carbamic acid benzyl ester] | 280 nM
11 | CCOC(CNC(=O)C(=O)C(CC)NC(=O)C(CC(C)C)NC(=O)OCc1ccccc1)OCC (stereo not given) [{1-[1-(2,2-Diethoxy-ethylaminooxalyl)-propylcarbamoyl]-3-methyl-butyl}-carbamic acid benzyl ester] | 160 nM
12 | CCC(NC(=O)C(CC(C)C)NC(=O)OCc1ccccc1)C(=O)C(=O)NCC(OC)OC (stereo not given) [{1-[1-(2,2-Dimethoxy-ethylaminooxalyl)-propylcarbamoyl]-3-methyl-butyl}-carbamic acid benzyl ester] | 100 nM
13 | CCC(NC(=O)C(CC(C)C)NC(=O)OCc1ccccc1)C(=O)C(=O)NCC(O)c1cccc2ccccc12 (stereo not given) [{1-[1-(2-Hydroxy-2-naphthalen-1-yl-ethylaminooxalyl)-propylcarbamoyl]-3-methyl-butyl}-carbamic acid benzyl ester] | 170 nM
14 | CCC(NC(=O)C(CC(C)C)NC(=O)OCc1ccccc1)C(=O)C(=O)NCC(O)c1ccc2ccccc2c1 (stereo not given) [{1-[1-(2-Hydroxy-2-naphthalen-2-yl-ethylaminooxalyl)-propylcarbamoyl]-3-methyl-butyl}-carbamic acid benzyl ester] | 110 nM
15 | CCC(NC(=O)C(CC(C)C)NC(=O)OCc1ccccc1)C(=O)C(=O)NCC(O)c1c(F)c(F)c(F)c(F)c1F (stereo not given) [{1-[1-(2-Hydroxy-2-pentafluorophenyl-ethylaminooxalyl)-propylcarbamoyl]-3-methyl-butyl}-carbamic acid benzyl ester] | 200 nM
16 | CCCC(NC(=O)C(CC(C)C)NC(=O)OCc1ccccc1)C(=O)C(=O)NCC(O)c1ccccc1 (stereo not given) [{1-[1-(2-Hydroxy-2-phenyl-ethylaminooxalyl)-butylcarbamoyl]-3-methyl-butyl}-carbamic acid benzyl ester] | 11000 nM
17 | CCC(NC(=O)C(CC(C)C)NC(=O)OCc1ccccc1)C(=O)C(=O)NCC(O)c1ccccc1 (stereo not given) [{1-[1-(2-Hydroxy-2-phenyl-ethylaminooxalyl)-propylcarbamoyl]-3-methyl-butyl}-carbamic acid benzyl ester] | 15 nM
18 | CCC(NC(=O)C(CC(C)C)NC(=O)OCc1ccccc1)C(=O)C(=O)NCCO (stereo not given) [{1-[1-(2-Hydroxy-ethylaminooxalyl)-propylcarbamoyl]-3-methyl-butyl}-carbamic acid benzyl ester] | 78 nM
19 | CCC(NC(=O)C(CC(C)C)NC(=O)OCc1ccccc1)C(=O)C(=O)NCc1cc(OC)cc(OC)c1 (stereo not given) [{1-[1-(3,5-Dimethoxy-benzylaminooxalyl)-propylcarbamoyl]-3-methyl-butyl}-carbamic acid benzyl ester] | 22 nM
20 | CCC(NC(=O)C(CC(C)C)NC(=O)OCc1ccccc1)C(=O)C(=O)NCCCn1ccnc1 (stereo not given) [{1-[1-(3-Imidazol-1-yl-propylaminooxalyl)-propylcarbamoyl]-3-methyl-butyl}-carbamic acid benzyl ester] | 68 nM
21 | CCC(NC(=O)C(CC(C)C)NC(=O)OCc1ccccc1)C(=O)C(=O)NCC1(C)CC(O)CC(C)(C)C1 (stereo not given) [{1-[1-(5-Hydroxy-1,3,3-trimethyl-cyclohexylmethyl)-aminooxalyl]-propylcarbamoyl}-3-methyl-butyl)-carbamic acid benzyl ester] | 69 nM
22 | CCC(NC(=O)C(CC(C)C)NC(=O)OCc1ccccc1)C(=O)C(=O)NCCCCCO (stereo not given) [{1-[1-(5-Hydroxy-pentylaminooxalyl)-propylcarbamoyl]-3-methyl-butyl}-carbamic acid benzyl ester] | 51 nM
23 | CCC(NC(=O)C(CC(C)C)NC(=O)OCc1ccccc1)C(=O)C(=O)NCc1ccco1 (stereo not given) [{1-[1-(Furan-2-ylmethyl)-aminooxalyl]-propylcarbamoyl}-3-methyl-butyl)-carbamic acid benzyl ester] | 33 nM
24 | CCC(NC(=O)C(CC(C)C)NC(=O)OCc1ccccc1)C(=O)C(=O)NCc1nccc2ccccc12 (stereo not given) [{1-[1-(Isoquinolin-1-ylmethyl)-aminooxalyl]-propylcarbamoyl}-3-methyl-butyl)-carbamic acid benzyl ester] | 150 nM
25 | CC(C)CC(NC(=O)OCc1ccccc1)C(=O)NC(Cc1ccccc1)C(=O)C(=O)NCC(O)c1c(F)c(F)c(F)c(F)c1F (stereo not given) [{1-[1-Benzyl-2-(2-hydroxy-2-pentafluorophenyl-ethylcarbamoyl)-2-oxo-ethylcarbamoyl]-3-methyl-butyl}-carbamic acid benzyl ester] | 350 nM
26 | CC(C)CC(NC(=O)OCc1ccccc1)C(=O)NC(Cc1ccccc1)C(=O)C(=O)NCC(O)c1ccccc1 (stereo not given) [{1-[1-Benzyl-2-(2-hydroxy-2-phenyl-ethylcarbamoyl)-2-oxo-ethylcarbamoyl]-3-methyl-butyl}-carbamic acid benzyl ester] | 50 nM
27 | CC(C)CC(NC(=O)OCc1ccccc1)C(=O)NC(Cc1ccccc1)C(=O)C(=O)NCCCN1CCOCC1 (stereo not given) [{1-[1-Benzyl-2-(3-morpholin-4-yl-propylcarbamoyl)-2-oxo-ethylcarbamoyl]-3-methyl-butyl}-carbamic acid benzyl ester] | 330 nM
28 | CCC(NC(=O)C(CC(C)C)NC(=O)OCc1ccccc1)C(=O)C(=O)NCc1nc2c(c(=O)n(C)c(=O)n2C)n1C (stereo not given) [{3-Methyl-1-[1-(1,3,7-trimethyl-2,6-dioxo-2,3,6,7-tetrahydro-1H-purin-8-ylmethyl)-aminooxalyl]-propylcarbamoyl}-butyl)-carbamic acid benzyl ester] | 4600 nM
29 | CCC(NC(=O)C(CC(C)C)NC(=O)OCc1ccccc1)C(=O)C(=O)NCCc1ccccn1 (stereo not given) [{3-Methyl-1-[1-(2-pyridin-2-yl-ethylaminooxalyl)-propylcarbamoyl]-butyl}-carbamic acid benzyl ester] | 470 nM
30 | CCCC(NC(=O)C(CC(C)C)NC(=O)OCc1ccccc1)C(=O)C(=O)NCCCN1CCOCC1 (stereo not given) [{3-Methyl-1-[1-(3-morpholin-4-yl-propylaminooxalyl)-butylcarbamoyl]-butyl}-carbamic acid benzyl ester] | 100 nM
